Results published in ChEMBL document CHEMBL3763022, “Potent dual inhibitors of Plasmodium falciparum M1 and M17 aminopeptidases through optimization of S1 pocket interactions” (Eur J Med Chem, 2016).
Converted amounts (≈) assume the structure as drawn.

Legend:
[1] = Inhibition of recombinant Plasmodium falciparum M1 aminopeptidase using H-Leu-NHMec as substrate preincubated for 10 mins followed by addition of substrate by spectrofluorimetric analysis
Method in brief: (§1)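 E. coli-expressed enzymes, purified by Ni-NTA and size exclusion. Preincubation 10 min at 37°C with inhibitor: M1 in 100 mM Tris pH 8.0; M17 in 50 mM Tris pH 8.0, 2 mM CoCl2. Substrate H-Leu-NHMec kept below Km. Fluorescence ex 355/em 460 nm followed to steady-state velocity. Inhibitor range 500pM–500 μM. Ki from Dixon plots (1/V vs [I]).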

[2] = Inhibition of recombinant Plasmodium falciparum M17 aminopeptidase using H-Leu-NHMec as substrate preincubated for 10 mins followed by addition of substrate by spectrofluorimetric analysis; method in brief: as §1
Plasmodium falciparum [3] = experiment: Antiparasitic activity against Plasmodium falciparum Dd2 assessed as growth inhibition after 72 hrs by DAPI staining-based confocal image analysis; type: functional, organism-based; conditions: Dd2, 72 h
Method in brief: (§2)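 Sorbitol-synchronised ring-stage parasites in human O+ erythrocytes at 2% parasitaemia, 0.3% haematocrit, incubated 72 h at 37 °C (5% CO2) with three-step log serial dilutions from 20 μM top, 0.4% DMSO final. Staining with DAPI/saponin/Triton X/EDTA in PBS, confocal imaging, parasite count.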

Plasmodium falciparum [4] = experiment: Antiparasitic activity against Plasmodium falciparum 3D7 assessed as growth inhibition after 72 hrs by DAPI staining-based confocal image analysis; type: functional, organism-based; conditions: 3D7, 72 h; method in brief: as §2
HEK293 = experiment: Cytotoxicity against HEK293 cells assessed as cell viability after 72 hrs by resazurin assay; type: cell-based; conditions: human, hek293, 72 h
Method in brief: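 HEK293 cells in DMEM with 10% FCS, seeded at 2000 cells/well and left to adhere overnight. Compound dose response with top final 40 μM, 0.4% DMSO. Exposure 72 h at 37 °C, 5% CO2. Medium then replaced by 44 μM resazurin in serum-free DMEM for 4-6 h. Fluorescence read at ex/em 530/595 nm.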

Plasmodium falciparum [5] = experiment: Antiparasitic activity against chloroquine/quinine/pyrimethamine/sulfadoxine/NITD609-resistant Plasmodium falciparum Dd2 clone 2 assessed as growth inhibition after 72 hrs by DAPI staining-based confocal image analysis; type: functional, organism-based; conditions: Dd2, 72 h; method in brief: as §2
[6] = Partition coefficient, log D of the compound at pH 7.4 by HPLC method; type: physicochemical; conditions: octanol/water
Method in brief: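 LogD estimated by gradient HPLC (Lombardo-derived method). C18-type Hydro-RP column with 50 mM ammonium acetate pH 7.4 and an acetonitrile gradient of 0–100% over 13.5 min. UV detection at 220/254 nm. Retention compared with nine standards of shake-flask-determined partition coefficients.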

[7] = Intrinsic clearance in human liver microsomes assessed per mg of protein at 1 uM by LC/MS analysis; type: ADME; conditions: read-out: CLH
Method in brief: (§3)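 Human or mouse liver microsomes, 0.4 mg/mL protein in 0.1 M phosphate pH 7.4, with 1 µM compound at 37°C. Reactions started with an NADPH-regenerating system (NADP, glucose-6-phosphate, G6P dehydrogenase) plus MgCl2. Quenched with ice-cold acetonitrile at time points from 0 to 60 min. Parent compound remaining in supernatant measured by LC-MS.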

[8] = Half life in human liver microsomes at 1 uM by LC/MS analysis; type: ADME; method in brief: as §3
[9] = Apparent half life in human plasma incubated for 4 hrs by UPLC/MC analysis; type: ADME, cell-free; conditions: read-out: t1/2(app)
Method in brief: (§4)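 Pooled plasma (human n=3 donors; mouse from multiple animals), thawed and spiked to nominal 500 ng/mL test compound, final 0.2% DMSO and 0.4% acetonitrile (v/v). Incubated at 37°C, 4 h human or 6 h mouse. Duplicate samples taken at time points and snap-frozen. Quantified by UPLC/MS against matched-plasma standards. Half-life obtained by exponential decay fit of % remaining.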

[10] = Kinetic solubility of compound in HCl at pH 2 by nephelometry; type: physicochemical; conditions: read-out: Kinetic_solubility
Method in brief: (§5)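 DMSO stock serially diluted and spiked into pH 6.5 phosphate buffer or 0.01 M HCl (about pH 2.0), final 1% DMSO. Solubility range determined by nephelometry.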

[11] = Intrinsic clearance in mouse liver microsomes assessed per mg of protein at 1 uM by LC/MS analysis; type: ADME; conditions: read-out: CLH; method in brief: as §3
[12] = Kinetic solubility of compound in phosphate buffer at pH 6.5 by nephelometry; type: physicochemical; conditions: read-out: Kinetic_solubility; method in brief: as §5
[13] = Apparent half life in mouse plasma incubated for 6 hrs by UPLC/MC analysis; type: ADME, cell-free; conditions: read-out: t1/2(app); method in brief: as §4
[14] = Half life in mouse liver microsomes at 1 uM by LC/MS analysis; type: ADME; method in brief: as §3

Row | SMILES | Ki [1] [nM] | Ki [2] [nM] | IC50 (Plasmodium falciparum [3]) [nM] | IC50 (Plasmodium falciparum [4]) [nM] | Activity (HEK293) | IC50 (Plasmodium falciparum [5]) [nM] | other results
1 | CC(C)(C)OC(=O)NC(C(=O)NO)c1ccc(-c2ccsc2)cc1 (configuration not stated) | 20000 | 64 |  |  |  |  | 
2 | CC(C)(C)C(=O)NC(C(=O)NO)c1ccc(-c2ccccc2F)cc1 (configuration not stated) | 1600 | 12 | 207 | 131 | Non-toxic | 210 | 
3 | CC(C)(C)OC(=O)NC(C(=O)NO)c1ccc(-c2ccc(C(F)(F)F)cc2)cc1 (configuration not stated) | > 500000 | 470 |  |  |  |  | 
4 | CC(C)(C)C(=O)NC(C(=O)NO)c1ccc(-c2ccccc2)cc1 (configuration not stated) | 1600 | 7 | 190 | 96 | Non-toxic | 219 | 
5 | CC(C)(C)OC(=O)NC(C(=O)NO)c1ccc(-c2cc(F)c(F)c(F)c2)cc1 (configuration not stated) | 19000 | 200 |  |  |  |  | 
6 | CC(C)(C)C(=O)NC(C(=O)NO)c1ccc(-c2ccc(F)cc2F)cc1 (configuration not stated) | 2500 | 5.2 | 164 | 109 | Non-toxic | 216 | 
7 | CC(C)(C)OC(=O)NC(C(=O)NO)c1ccc(-c2ccc(/C(N)=N/O)cc2)cc1 (configuration not stated) | 400 | 18 |  | 334 | Non-toxic |  | 
8 | CC(C)(C)C(=O)NC(Cc1ccc(-c2ccccc2)cc1)C(=O)NO (configuration not stated) | 27000 | 650 |  |  |  |  | 
9 | CC(C)(C)C(=O)NC(C(=O)NO)c1ccc(-c2ccc(F)c(F)c2)cc1 (configuration not stated) | 1400 | 6.4 | 170 | 139 | Non-toxic | 195 | 
10 | CC(C)(C)C(=O)NC(Cc1ccc(I)cc1)C(=O)NO (configuration not stated) | 15000 | 16 |  |  |  |  | 
11 | CC(C)(C)C(=O)NC(C(=O)NO)c1ccc(-c2ccc(F)cc2)cc1 (configuration not stated) | 6500 | 33 | 225 | 126 | Non-toxic | 193 | 
12 | CC(C)(C)OC(=O)NC(C(=O)NO)c1ccc(Br)cc1 (configuration not stated) | 27 | 80 |  | 293 | Non-toxic |  | 
13 | CC(C)(C)C(=O)NC(C(=O)NO)c1ccc(-c2c(F)c(F)c(F)c(F)c2F)cc1 (configuration not stated) | 1800 | 8.4 | 461 | 130 | Non-toxic | 408 | 
14 | Cn1cc(-c2ccc(C(NC(=O)OC(C)(C)C)C(=O)NO)cc2)cn1 (configuration not stated) | 1900 | 56 |  | 978 | Non-toxic |  | 
15 | CC(C)(C)C(=O)NC(C(=O)NO)c1ccc(-c2cc(F)c(F)c(F)c2)cc1 (configuration not stated) | 78 | 60 | 189 | 126 | Non-toxic | 107 | logD [6]: 3; microsomal CLint at 1 µM [7]: 8 µL/min/mg; half-life at 1 µM [8]: 3.68 h; half-life [9]: > 17 h; solubility kinetic [10]: 12.5 µg/mL (≈ 32.9 µM); microsomal CLint at 1 µM [11]: 25 µL/min/mg; solubility kinetic [12]: 12.5 µg/mL (≈ 32.9 µM); half-life [13]: > 25 h; half-life at 1 µM [14]: 1.15 h
16 | CC(C)(C)C(=O)NC(C(=O)NO)c1ccc(-c2c(F)cccc2F)cc1 (configuration not stated) | 4800 | 13 | 251 | 142 | Non-toxic | 246 | 
17 | CC(C)(C)OC(=O)NC(C(=O)NO)c1ccc(-c2cccc(C(F)(F)F)c2)cc1 (configuration not stated) | 2900 | 140 |  |  |  |  | 
18 | CC(C)(C)OC(=O)NC(Cc1ccc(I)cc1)C(=O)NO (configuration not stated) | 4300 | 21000 |  |  |  |  | 
19 | CC(C)(C)C(=O)NC(C(=O)NO)c1ccc(F)cc1 (configuration not stated) | 4000 | 29 | 2010 | 1530 | Non-toxic | 2090 | 
20 | CC(C)(C)C(=O)NC(C(=O)NO)c1ccc(-c2c(F)cc(F)cc2F)cc1 (configuration not stated) | 5900 | 2.5 | 267 | 125 | Non-toxic | 450 | 
21 | C[C@H]1[C@H](OC(=O)CCC(=O)O)O[C@@H]2O[C@@]3(C)CC[C@H]4[C@H](C)CC[C@@H]1[C@@]24OO3 [ARTESUNATE] |  |  | 1.3 |  |  | 0.9 | 
